{"data": "Measured values of several laboratories", "CDK1 with cyclin A": "Cyclin-dependent kinase 1, with cyclin A (CDK1, Homo sapiens, UniProt P06493)", "CDK1 with cyclin B": "Cyclin-dependent kinase 1, with cyclin B (CDK1, Homo sapiens, UniProt P06493)", "CDK1": "Cyclin-dependent kinase 1 (CDK1, Homo sapiens, UniProt P06493)", "CDK1 with cyclin E": "Cyclin-dependent kinase 1, with cyclin E (CDK1, Homo sapiens, UniProt P06493)", "note": "Protocols differ between the studies behind these lines."}
{"Structure (SMILES)": "O=C1NC(=O)c2c1c1c3ccccc3[nH]c1n1cncc21", "target": "CDK1 with cyclin A", "test": "cell-free assay", "conditions": "0.5 µM", "endpoint": "remaining signal", "value": "94.8%"}
{"Structure (SMILES)": "O=C(Nc1cnn(-c2csc(C(=O)NC3COC3)c2)c1)Nc1c(F)cccc1Cl", "target": "CDK1 with cyclin A", "test": "enzyme activity, inhibitor", "conditions": "5 µM", "endpoint": "remaining activity", "value": "86.3%"}
{"Structure (SMILES)": "O=Nc1c(-c2c(O)[nH]c3ccccc23)[nH]c2ccccc12", "target": "CDK1 with cyclin A", "test": "cell-free assay", "conditions": "0.5 µM", "endpoint": "remaining signal", "value": "88.4%"}
{"Structure (SMILES)": "CNCc1ccc(-c2cc(-c3nc(-c4ccc(S(=O)(=O)C(C)C)cc4)cnc3N)on2)cc1", "target": "CDK1 with cyclin B", "test": "enzyme activity, inhibitor", "conditions": "0.4 µM", "endpoint": "inhibition", "value": "0%"}
{"Structure (SMILES)": "CC(C)(C)c1nc(-c2cccc(NS(=O)(=O)c3c(F)cccc3F)c2F)c(-c2ccnc(N)n2)s1", "target": "Cyclin-dependent kinase 1, with cyclin A2 (CDK1, Homo sapiens, UniProt P06493)", "test": "enzyme activity, inhibitor, radiometric", "conditions": "1 µM", "endpoint": "remaining activity", "value": "84%"}
{"Structure (SMILES)": "Cc1cc(NC(=O)c2cccc3cc(-c4cccc5[nH]nc(N)c45)ccc23)ccc1F", "target": "CDK1 with cyclin B", "test": "enzyme activity, inhibitor", "conditions": "0.1 µM", "endpoint": "activity vs control", "value": "95%"}
{"Structure (SMILES)": "CCN(CC)CCNC(=O)c1c(C)[nH]c(/C=C2\\C(=O)Nc3ccc(F)cc32)c1C", "target": "CDK1 with cyclin B", "test": "enzyme activity, inhibitor", "conditions": "0.3 µM", "endpoint": "inhibition", "value": "2%"}
{"Structure (SMILES)": "O=C1Nc2ccc(Cl)cc2C1=Cc1cc(Cl)c(O)c(Cl)c1", "target": "CDK1 with cyclin A", "test": "cell-free assay", "conditions": "0.5 µM", "endpoint": "remaining signal", "value": "91.9%"}
{"Structure (SMILES)": "Cc1ccc(Nc2nccc(N(C)c3ccc4c(C)n(C)nc4c3)n2)cc1S(N)(=O)=O", "target": "CDK1 with cyclin B", "test": "enzyme activity, inhibitor", "conditions": "10 µM", "endpoint": "inhibition", "value": "29%"}
{"Structure (SMILES)": "Nc1nc(Nc2ccc(S(N)(=O)=O)cc2)sc1C(=O)c1ccccc1[N+](=O)[O-]", "target": "CDK1", "test": "enzyme activity, inhibitor", "conditions": "0.1 µM", "endpoint": "inhibition", "value": "90 to 93%"}
{"Structure (SMILES)": "CCCOc1ccc(OC)c(F)c1C(=O)c1ccc(C(=O)N[C@@H]2CNC[C@H]2NC(=O)c2ccc3[nH]ncc3c2)cc1", "target": "CDK1 with cyclin B", "test": "enzyme activity, inhibitor", "conditions": "10 µM", "endpoint": "remaining activity", "value": "102%"}
{"Structure (SMILES)": "O=C1NC(=O)c2cc(Nc3ccc(F)cc3)c(Nc3ccc(F)cc3)cc21", "target": "CDK1 with cyclin A", "test": "cell-free assay", "conditions": "0.5 µM", "endpoint": "remaining signal", "value": "96.1%"}
{"Structure (SMILES)": "CC(C)c1ccc(NC(=O)c2cccs2)c(-c2nc3ccccc3[nH]c2=O)c1", "target": "CDK1 with cyclin B", "test": "enzyme activity, inhibitor", "conditions": "1 µM", "endpoint": "activity vs control", "value": "107%"}
{"Structure (SMILES)": "CC(C)n1cnc2c(Nc3cccc(Cl)c3)nc(NCCO)nc21", "target": "CDK1 with cyclin A", "test": "cell-free assay", "conditions": "0.5 µM", "endpoint": "remaining signal", "value": "78.5%"}
{"Structure (SMILES)": "CC(C)(O)[C@H]1CC[C@H](Nc2ccc3ncc(-c4cccc(C(F)(F)F)c4)n3n2)CC1", "target": "CDK1 with cyclin E", "test": "enzyme activity, inhibitor", "conditions": "1 µM", "endpoint": "remaining activity", "value": "107%"}
{"Structure (SMILES)": "C=CC(=O)Nc1cc(Nc2nccc(Nc3cc(Cl)c(F)cc3C(C)(C)O)n2)c(OC)cc1N1CC[C@@H](N(C)C)C1", "target": "CDK1 with cyclin B", "test": "enzyme activity, inhibitor", "conditions": "1 µM", "endpoint": "inhibition", "value": "-13%"}
{"Structure (SMILES)": "O=C(Nc1cnn(-c2csc(C(=O)NC3COC3)c2)c1)Nc1ccccc1Cl", "target": "CDK1 with cyclin A", "test": "enzyme activity, inhibitor", "conditions": "5 µM", "endpoint": "remaining activity", "value": "95.5%"}
{"Structure (SMILES)": "CC(C)(C)c1nc2c(s1)c1nc(N)ncc1c1ccc(NS(=O)(=O)c3c(F)cccc3F)c(F)c12", "target": "Cyclin-dependent kinase 1, with cyclin E1 (CDK1, Homo sapiens, UniProt P06493)", "test": "enzyme activity, inhibitor, radiometric", "conditions": "1 µM", "endpoint": "remaining activity", "value": "83%"}
{"Structure (SMILES)": "c1ccc(CNc2nc(N3CCOc4ccccc43)nc3c2CCCC3)cc1", "target": "CDK1", "test": "target engagement in cells, inhibitor, chemoproteomics", "conditions": "20 mM", "endpoint": "inhibition", "value": "-6.5%"}
{"Structure (SMILES)": "COc1cc(OC)c(C=C2C(O)=Nc3ccccc32)c(OC)c1", "target": "CDK1 with cyclin A", "test": "cell-free assay", "conditions": "0.5 µM", "endpoint": "remaining signal", "value": "103%"}
{"Structure (SMILES)": "Cc1sc(C(=O)NC2COC2)cc1-n1cc(NC(=O)Nc2c(F)cccc2Cl)cn1", "target": "CDK1 with cyclin E", "test": "enzyme activity, inhibitor", "conditions": "10 µM", "endpoint": "remaining activity", "value": "100%"}
{"Structure (SMILES)": "Cc1ccc(-n2nc(C(C)(C)C)cc2NC(=O)Nc2ccc(OCCN3CCOCC3)c3ccccc23)cc1", "target": "CDK1 with cyclin B", "test": "enzyme activity, inhibitor", "conditions": "10 µM", "endpoint": "inhibition", "value": "-6%"}
